Key:
[1] = biological target: Non-receptor tyrosine-protein kinase TYK2 (Homo sapiens, UniProt P29597); experiment: Inhibition of TYK2 (unknown origin) in presence of Mg/ATP mixture by [gamma p33]-ATP based radiometric assay
[2] = system: BaF3; experiment: Inhibition of JAK2/STAT signaling pathway in mouse BaF3 cells harbouring JAK2 V617F mutant assessed as reduction in STAT3 phosphorylation by Western blot analysis; assay type: cell-based; settings: dose 10-1000 nM
In short: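 Ba/F3 JAK2V617F cells treated with compound at increasing concentrations. Phosphorylation levels of JAK2, STAT3, STAT5 and AKT assessed by Western blot.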

Non-receptor tyrosine-protein kinase TYK2, sequence (P29597 whole entry): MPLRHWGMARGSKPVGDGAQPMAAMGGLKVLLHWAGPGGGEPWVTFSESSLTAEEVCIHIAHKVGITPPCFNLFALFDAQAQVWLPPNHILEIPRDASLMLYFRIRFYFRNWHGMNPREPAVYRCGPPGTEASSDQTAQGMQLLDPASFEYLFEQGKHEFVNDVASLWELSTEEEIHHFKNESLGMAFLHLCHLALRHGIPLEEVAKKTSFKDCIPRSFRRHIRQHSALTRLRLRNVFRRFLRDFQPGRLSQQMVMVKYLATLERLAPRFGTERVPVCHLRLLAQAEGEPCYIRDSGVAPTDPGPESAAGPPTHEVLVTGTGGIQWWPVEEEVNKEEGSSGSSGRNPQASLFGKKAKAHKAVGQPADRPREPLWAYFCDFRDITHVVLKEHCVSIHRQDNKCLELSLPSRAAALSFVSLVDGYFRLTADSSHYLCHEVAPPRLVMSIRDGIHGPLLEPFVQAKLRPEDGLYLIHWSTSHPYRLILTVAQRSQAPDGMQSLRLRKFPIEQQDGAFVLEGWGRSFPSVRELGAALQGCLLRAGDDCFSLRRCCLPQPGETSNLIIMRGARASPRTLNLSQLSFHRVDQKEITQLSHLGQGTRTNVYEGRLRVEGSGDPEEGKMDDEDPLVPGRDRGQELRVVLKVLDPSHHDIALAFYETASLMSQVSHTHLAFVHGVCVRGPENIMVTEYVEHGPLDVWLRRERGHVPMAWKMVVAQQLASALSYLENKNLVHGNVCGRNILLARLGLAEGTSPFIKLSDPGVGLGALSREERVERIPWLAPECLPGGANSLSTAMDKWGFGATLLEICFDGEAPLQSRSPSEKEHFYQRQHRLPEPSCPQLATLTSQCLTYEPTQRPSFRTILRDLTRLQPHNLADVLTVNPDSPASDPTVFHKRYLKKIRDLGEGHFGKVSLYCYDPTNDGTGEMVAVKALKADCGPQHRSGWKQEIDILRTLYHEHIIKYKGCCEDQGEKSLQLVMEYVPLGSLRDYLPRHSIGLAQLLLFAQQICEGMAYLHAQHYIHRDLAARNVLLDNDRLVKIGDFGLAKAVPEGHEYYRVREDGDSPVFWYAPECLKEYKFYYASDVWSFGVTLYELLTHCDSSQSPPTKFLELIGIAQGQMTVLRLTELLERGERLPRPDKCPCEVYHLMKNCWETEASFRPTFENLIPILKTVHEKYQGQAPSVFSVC

IC50 [1]: 206 nM
SMILES: C=CS(=O)(=O)NCc1ccc(Nc2ncc(C)c(-c3cnn(C(C)C)c3)n2)cc1
inhibition [2]: Dose-Dependent Effect

From ChEMBL document CHEMBL5325511, “Discovery of N-(4-(Aminomethyl)phenyl)-5-methylpyrimidin-2-amine Derivatives as Potent and Selective JAK2 Inhibitors” (ACS Med Chem Lett, 2023)
